Our source for the IC50 values is ChEMBL document CHEMBL1157245, “Bromophenols coupled with methyl gamma-ureidobutyrate and bromophenol sulfates from the red alga Rhodomela confervoides” (J Nat Prod, 2006).

Common to all, as to type: functional, cell-based
Experiment [1] deals with Bel-7402. The experiment is described as follows: Cytotoxicity against human BEL-7402 cells after 96 hrs by MTT assay. Particulars: Bel-7402, 96 h. Summed up: (§1)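 Cell lines from ATCC, grown in RPMI 1640 with 10% FBS plus penicillin/streptomycin at 37 °C, 5% CO2. Seeded at 1200 cells/well; compounds added 24 h later at five concentrations from DMSO stocks (final DMSO 0.1%), triplicate wells.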
For orientation: Tetrazolium assays rely on reduction of a dye to a coloured formazan, in cell work by metabolically active cells.

Experiment [2] has as its system A2780. Kind of experiment: Cytotoxicity against human A2780 cells after 96 hrs by MTT assay. Particulars: A2780, 96 h. Summed up:
as §1

In experiment [3] the test system is HCT-8. Kind of experiment: Cytotoxicity against human HCT8 cells after 96 hrs by MTT assay. Particulars: HCT-8, 96 h. Summed up: as §1
Experiment [4] concerns BGC-823. The experiment is described as follows: Cytotoxicity against human BGC823 cells after 96 hrs by MTT assay. The following applies: BGC-823, 96 h. A digest of the protocol: as §1
Experiment [5] has as its system A549. The experiment is described as follows: Cytotoxicity against human A549 cells after 96 hrs by MTT assay. Particulars: A549, 96 h. Summed up:
as §1

The IC50 is the concentration at which inhibition is half-maximal. A high value points to weaker potency. Consider `COC(=O)CCCNC(=O)NCc1cc(O)c(O)c(Br)c1Cc1cc(O)c(O)c(Br)c1Br`, for which the concentration for half-maximal inhibition (IC50) in experiment [1], in experiment [2], in experiment [3], in experiment [4] and in experiment [5] was more than 10 µg/mL each time.
With `COC(=O)CCCNC(=O)NCc1cc(O)c(O)c(Br)c1Br`, the IC50 in experiment [1], in experiment [2], in experiment [3], in experiment [4] and in experiment [5] was more than 10 µg/mL each time.
`OCCc1cc(O)c(O)c(Br)c1Br`: the IC50 in experiment [1] stood at 19.4 µM; in experiment [2] it was 19.9 µM; in experiment [3], 15.4 µM; in experiment [4], 20.2 µM; in experiment [5], 19.7 µM.
The matching figures for `COC(=O)CCCNC(=O)N(Cc1cc(O)c(O)c(Br)c1Br)Cc1cc(O)c(O)c(Br)c1Cc1cc(O)c(O)c(Br)c1Br`: more than 10 µg/mL, more than 10 µg/mL, more than 10 µg/mL, more than 10 µg/mL and more than 10 µg/mL.
In the same order, the values of `O=S(=O)(O)OCCc1cc(O)c(O)c(Br)c1Cc1cc(O)c(O)c(Br)c1Br` are 13.5 µM, more than 16.9 µM, 12.1 µM, 15.1 µM and 14.5 µM.
The matching figures for `O=S(=O)(O)OCCc1cc(O)c(O)c(Br)c1Br`: 14.8 µM, 9.4 µM, 14.6 µM, 14 µM and 14.7 µM.
For `COC(=O)CCCN(Cc1cc(O)c(O)c(Br)c1Br)C(=O)NCc1cc(O)c(O)c(Br)c1Br`, the IC50 in experiment [1], in experiment [2], in experiment [3], in experiment [4] and in experiment [5] was more than 10 µg/mL in each case.
Regarding `O=S(=O)(O)OCCc1cc(O)c(O)c(Br)c1`, the half-inhibitory concentration (IC50) in experiment [1] amounted to 20.4 µM; in experiment [2], 20.8 µM; in experiment [3], 18.8 µM; in experiment [4], 19.1 µM; in experiment [5], 18.5 µM.
The matching figures for `O=c1[nH]cc(F)c(=O)[nH]1` [FLUOROURACIL]: 4.2 µM, 5 µM, 4.2 µM, 5.4 µM and 1.4 µM.
